Reference: ChEMBL document CHEMBL3751733, “Synergistic Antifungal Meroterpenes and Dioxolanone Derivatives from the Endophytic Fungus Guignardia sp” (J Nat Prod, 2015)
In brackets after ≈: the same amount, converted by molar mass. Activity calls are given as the source filed them. No cut-off for these calls is given here.

How the values were obtained:
Candida albicans [1] = test: Antifungal activity against Candida albicans ATCC 24433 assessed as growth inhibition after 24 hrs by broth microdilution assay; assay type: functional; settings: ATCC 24433, 24 h
Outline: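 Broth microdilution: 24-h colonies suspended in 0.85% saline, diluted in RPMI-1640 with MOPS to 1.0 × 10^4 cfu/mL final, mixed 1:1 with sample; 35 °C, 24 h; OD 595 nm. MIC = lowest concentration giving 80% growth reduction. Fluconazole positive control; SD from three independent experiments.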

Candida albicans [2] = test: Antifungal activity against Candida albicans ATCC 24433 assessed as synergistic growth inhibition after 24 hrs in presence of fluconazole by broth microdilution assay; assay type: functional; settings: ATCC 24433, 24 h
Outline: (§1)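 Checkerboard in RPMI-1640/MOPS, inoculum 1.0 × 10^4 cfu/mL, 35 °C, 24 h, OD 595 nm. Compound 25 to 0.8 μg/mL against fluconazole 4.0 to 0.0078 μg/mL. MIC = concentrations giving ≥80% growth reduction. FICI ≤ 0.5 counts as synergy; values compared at fluconazole 0.031 μg/mL.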

Candida albicans [3] = test: Antifungal activity against Candida albicans ATCC 24433 assessed as fractional inhibition concentration ratio in presence of fluconazole by checkerboard assay; assay type: functional; outline: as §1
Candida albicans [4] = test: Antifungal activity against Candida albicans ATCC 24433 assessed as fractional inhibition concentration index in presence of fluconazole by checkerboard assay; assay type: functional; outline: as §1
Candida albicans [5] = test: Antibiofilm activity against Candida albicans ATCC 24433 after 24 hrs by XTT-based colorimetric assay; assay type: functional; settings: ATCC 24433, 24 h
Outline: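 XTT assay: YPD overnight culture, PBS-washed, 1.0 × 10^6 cfu/mL in RPMI-1640/MOPS; biofilms formed at 37 °C for 24 h, washed, then treated 24 h at 37 °C; 0.5 mg/mL XTT for 2 h, read at 490 nm. MIC = lowest concentration giving ≥80% reduction in XTT signal.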

Candida albicans [6] = test: Antibiofilm activity against Candida albicans ATCC 24433 after 24 hrs in presence of fluconazole by XTT-based colorimetric assay; assay type: functional; settings: ATCC 24433, 24 h
Outline: (§2)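 Preformed biofilms (1.0 × 10^6 cfu/mL in RPMI-1640/MOPS, 37 °C, 24 h) treated 24 h at 37 °C in a checkerboard: compounds 160 to 5 μg/mL, fluconazole 500 to 8 μg/mL. Read by 0.5 mg/mL XTT for 2 h at 490 nm, ≥80% reduction as endpoint; FICI calculated.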

Candida albicans [7] = test: Synergistic antibiofilm activity against Candida albicans ATCC 24433 assessed as fractional inhibition concentration ratio after 24 hrs in presence of fluconazole by checkerboard assay; assay type: functional; outline: as §2
Candida albicans [8] = test: Synergistic antibiofilm activity against Candida albicans ATCC 24433 assessed as fractional inhibition concentration index after 24 hrs in presence of fluconazole checkerboard assay; assay type: functional; outline: as §2
U2OS = test: Cytotoxicity against human U2OS cells by MTT assay; assay type: cell-based
Outline: (§3)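 MTT assay with cisplatin as positive control.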

MCF7 = test: Cytotoxicity against human MCF7 cells by MTT assay; assay type: cell-based; outline: as §3
HepG2 = test: Cytotoxicity against human HepG2 cells by MTT assay; assay type: cell-based; outline: as §3
Staphylococcus aureus = test: Antibacterial activity against Staphylococcus aureus ATCC 25923 by broth microdilution method; assay type: functional
Outline: (§4)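 Broth microdilution in 96-well plates; MIC read by comparing OD with the growth control; amoxicillin and streptomycin as positive controls.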

Bacillus subtilis = test: Antibacterial activity against Bacillus subtilis ATCC 6633 by broth microdilution method; assay type: functional; outline: as §4
Escherichia coli = test: Antibacterial activity against Escherichia coli ATCC 25922 by broth microdilution method; assay type: functional; outline: as §4
Pseudomonas aeruginosa = test: Antibacterial activity against Pseudomonas aeruginosa ATCC 9027 by broth microdilution method; assay type: functional; outline: as §4
Candida albicans [9] = test: Potentiation of antifungal activity of fluconazole against Candida albicans ATCC 24433 by checkerboard assay; assay type: functional; outline: as §1
Candida albicans [10] = test: Synergistic antibiofilm activity against Candida albicans ATCC 24433 assessed as reduction in biofilm formation at 40 to 80 ug/ml in presence of 63 ug/ml fluconazole by scanning electron microscopic analysis; assay type: functional, organism-based
Outline: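 Biofilms grown 24 h at 37 °C on poly-L-lysine-treated glass coverslips from 1.0 × 10^6 cfu/mL, washed, then exposed 24 h to compound plus fluconazole; fixed in 2.5% glutaraldehyde (0.2 M PBS, pH 7.2) and 1% osmium, ethanol-dehydrated, critical-point dried, gold-coated; SEM at 10 kV.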

SMILES	MIC80 (Candida albicans [1])	MIC80 (Candida albicans [2])	Ratio (Candida albicans [3])	fractional inhibitory concentration index (FICI) (Candida albicans [4])	MIC80 (Candida albicans [5])	MIC80 (Candida albicans [6])	Ratio (Candida albicans [7])	fractional inhibitory concentration index (FICI) (Candida albicans [8])	Activity (U2OS)	Activity (MCF7)	Activity (HepG2)	MIC (Staphylococcus aureus)	MIC (Bacillus subtilis)	MIC (Escherichia coli)	MIC (Pseudomonas aeruginosa)	fold change (FC) (Candida albicans [9])	Activity (Candida albicans [10])	MIC (Candida albicans [2])
CC(C)[C@@]1(C(=O)O)OC(=O)/C(=C/c2ccccc2)O1	87.5 µg/mL (≈ 334 µM)	6.3 µg/mL	0.07	0.19	> 200 µg/mL	20 µg/mL	<0.1	<0.16	Non-toxic	Non-toxic	Non-toxic	–	–	–	–	–	–	–
C=C(C)[C@@H]1[C@H](O)C[C@@]2(C)OC3=C(C[C@@H]12)C(=O)[C@]1(O)CO[C@H]3C1	> 100 µg/mL	25 µg/mL	<0.25	<0.38	> 200 µg/mL	40 µg/mL	<0.25	<0.31	Non-toxic	Non-toxic	Non-toxic	73.6 µg/mL (≈ 240 µM)	73.5 µg/mL (≈ 240 µM)	88.3 µg/mL (≈ 288 µM)	53.2 µg/mL (≈ 174 µM)	>16	–	–
C=C(C)[C@@H]1C[C@H](O)[C@@]2(C)OC3=C(C[C@@H]12)C(=O)[C@](O)(CO)C[C@@H]3O	–	–	–	–	> 200 µg/mL	80 µg/mL	<0.4	<0.46	Non-toxic	Non-toxic	Non-toxic	–	–	–	–	–	–	–
C[C@](O)(CO)[C@@H]1CC[C@@]2(C)OC3=C(C[C@@H]12)C(=O)[C@]1(O)CO[C@H]3C1	> 100 µg/mL	25 µg/mL	<0.25	<0.38	> 200 µg/mL	80 µg/mL	<0.4	<0.46	Non-toxic	Non-toxic	Non-toxic	–	–	–	–	–	–	–
C=C(C)[C@@H]1CC[C@@]2(C)OC3=C(C[C@@H]12)C(=O)[C@H](O)C[C@@H]3O	–	–	–	–	> 200 µg/mL	–	–	–	Non-toxic	Non-toxic	Non-toxic	–	–	–	–	–	–	–
C=C(C)[C@@H]1CC[C@@]2(C)OC3=C(C[C@@H]12)C(=O)[C@H](OC)C[C@@H]3O	–	–	–	–	> 200 µg/mL	–	–	–	Non-toxic	Non-toxic	Non-toxic	> 100 µg/mL	37.3 µg/mL (≈ 128 µM)	> 100 µg/mL	> 100 µg/mL	–	–	–
Oc1cccc2c1[C@H](O)[C@@H]1O[C@@H]1C21Oc2cccc3cccc(c23)O1	24.3 µg/mL (≈ 72.7 µM)	6.3 µg/mL	0.26	0.38	145 µg/mL (≈ 434 µM)	40 µg/mL	0.28	<0.34	Non-toxic	Non-toxic	Non-toxic	37.7 µg/mL (≈ 113 µM)	59.5 µg/mL (≈ 178 µM)	> 100 µg/mL	45.5 µg/mL (≈ 136 µM)	–	–	–
C=C(C)[C@@H]1CC[C@@]2(C)OC3=C(C[C@@H]12)C(=O)[C@](O)(CO)C[C@@H]3O	–	–	–	–	> 200 µg/mL	–	–	–	Non-toxic	Non-toxic	Non-toxic	> 100 µg/mL	89.3 µg/mL (≈ 290 µM)	> 100 µg/mL	> 100 µg/mL	–	–	–
C[C@@]12CC[C@@H]([C@](C)(O)CO)[C@@H]1CC1=C(O2)[C@@H]2C[C@@](O)(CO2)C1=O	57.3 µg/mL (≈ 177 µM)	6.3 µg/mL	0.11	0.23	> 200 µg/mL	40 µg/mL	<0.25	<0.31	Non-toxic	Non-toxic	Non-toxic	79.2 µg/mL (≈ 244 µM)	> 100 µg/mL	78 µg/mL (≈ 240 µM)	> 100 µg/mL	>16	Active	–
COC(=O)[C@]1(C(C)C)OC(=O)/C(=C\c2ccc(O)cc2)O1	–	–	–	–	> 200 µg/mL	–	–	–	Non-toxic	Non-toxic	Non-toxic	–	–	–	–	–	–	–
CN[C@@H]1[C@H](O[C@H]2[C@H](O[C@H]3[C@H](O)[C@@H](O)[C@H](N=C(N)N)[C@@H](O)[C@@H]3N=C(N)N)O[C@@H](C)[C@]2(O)C=O)O[C@@H](CO)[C@H](O)[C@H]1O [STREPTOMYCIN]	–	–	–	–	–	–	–	–	–	–	–	–	–	2.4 µg/mL (≈ 4.13 µM)	1.7 µg/mL (≈ 2.92 µM)	–	–	–
CC1(C)S[C@@H]2[C@H](NC(=O)[C@H](N)c3ccc(O)cc3)C(=O)N2[C@H]1C(=O)O [AMOXICILLIN]	–	–	–	–	–	–	–	–	–	–	–	0.8 µg/mL (≈ 2.19 µM)	1 µg/mL (≈ 2.74 µM)	–	–	–	–	–
C=C(COC(C)=O)[C@@H]1CC[C@@]2(C)OC3=C(C[C@@H]12)C(=O)[C@]1(O)CO[C@H]3C1	–	–	–	–	> 200 µg/mL	–	–	–	Non-toxic	Non-toxic	Non-toxic	–	–	–	–	–	–	–
C=C(C)[C@@H]1CC[C@@]2(C)OC3=C(C[C@@H]12)C(=O)[C@@H]1C[C@@]3(O)CO1	–	–	–	–	> 200 µg/mL	–	–	–	Non-toxic	Non-toxic	Non-toxic	–	–	–	–	–	–	–
CC(C)(O)[C@@H]1CC[C@@]2(C)OC3=C(C[C@@H]12)C(=O)[C@]1(O)CO[C@H]3C1	15.5 µg/mL (≈ 50.3 µM)	6.3 µg/mL	–	0.32	> 200 µg/mL	80 µg/mL	<0.4	<0.46	Non-toxic	Non-toxic	Non-toxic	> 100 µg/mL	67.7 µg/mL (≈ 220 µM)	35.9 µg/mL (≈ 116 µM)	52.1 µg/mL (≈ 169 µM)	–	–	–
C=C(C)[C@@H]1C[C@H](O)[C@@]2(C)OC3=C(C[C@@H]12)C(=O)[C@]1(O)CO[C@H]3C1	–	–	–	–	> 200 µg/mL	80 µg/mL	<0.4	<0.46	Non-toxic	Non-toxic	Non-toxic	–	–	–	–	–	–	–
C=C(CO)[C@@H]1CC[C@@]2(C)OC3=C(C[C@@H]12)C(=O)[C@]1(O)CO[C@H]3C1	–	–	–	–	> 200 µg/mL	–	–	–	Non-toxic	Non-toxic	Non-toxic	–	–	–	–	–	–	–
CC(C)[C@H]1OC(=O)[C@H](Cc2ccccc2)N(C)C(=O)[C@@H](C(C)C)OC(=O)[C@H](Cc2ccccc2)N(C)C(=O)[C@@H](C(C)C)OC(=O)[C@H](Cc2ccccc2)N(C)C1=O	> 100 µg/mL	–	<0.013	<0.13	> 200 µg/mL	40 µg/mL	<0.25	<0.31	–	–	–	–	–	–	–	>16	–	1.3 µg/mL
C=C(C)[C@@H]1CC[C@@]2(C)OC3=C(C[C@@H]12)C(=O)[C@]1(O)CO[C@H]3C1	–	–	–	–	> 200 µg/mL	–	–	–	Non-toxic	Non-toxic	Non-toxic	> 100 µg/mL	> 100 µg/mL	> 100 µg/mL	25.5 µg/mL (≈ 87.8 µM)	–	–	–
C=C(C)[C@@H]1CC[C@@]2(C)OC3=C(C[C@@H]12)C(=O)[C@@H](OC)C[C@@H]3O	–	–	–	–	> 200 µg/mL	–	–	–	Non-toxic	Non-toxic	Non-toxic	–	–	–	–	–	–	–
